Structures are written as SMILES. In brackets after ≈: the same amount, converted by molar mass.

Here are results for four compounds from article PMC11436873 (Nature Communications, 2024).

The subject of one series is HCT-8 cells. Kind of series: host cell cytotoxicity, CellTiter AQueous. It counts as cell-based, human. In outline:
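HCT-8 cells are grown in RPMI 1640 with 10% heat-inactivated FBS and penicillin/streptomycin at 37 °C, 5% CO2, used at passages 9–39. Confluent (>95%) monolayers get varying compound concentrations for 48 h. MTS reduction is read at 490 nm, blanked against trypsinised wells, and expressed as % viability versus DMSO. TC50 is curve-fitted; the selectivity index is the […].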

The test system of series [1] is C. parvum. Description: NOD SCID gamma mouse model of cryptosporidiosis, fecal parasite shedding by qPCR. As to conditions: NSG mice. It counts as in vivo. In outline: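 Male NSG mice aged 4–5 weeks are infected with C. parvum oocysts. Oral gavage starts 7 (or 14) days post-infection and runs 7 days. Dosing stock in DMSO is diluted into 1% HPMC (5% DMSO final, 100 μL per dose), with a paromomycin control. Fecal shedding per mg feces is measured by qPCR at treatment start, at treatment end and one week later. n = 4 mice per group, mean and SEM.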
(In general: In qPCR the cycle at which signal appears reflects the starting amount.)

Series [2] is described as follows: kinetic aqueous solubility.
Another series relates to C. hominis Tu502 strain. Description: C. hominis growth in HCT-8 cells, same method. It is filed as cell-based. Particulars: Cryptosporidium hominis, HCT-8, read-out: C. hominis EC50. In outline: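 TU502 oocysts, used within 1 month, excysted with 10 mM HCl (10 min, 37 °C) and then 2 mM sodium taurocholate in PBS (10 min, 16 °C). Material from 5500 oocysts/well was added to >95% confluent HCT-8 monolayers (passages 9–39, 37 °C, 5% CO2). Compound went in 3 h post-infection, with nitazoxanide as control. At 48 h, cells were fixed with paraformaldehyde and stained with fluorescein-Vicia villosa lectin plus Hoechst.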

Series [3] has as its system C. parvum. Description: Cryptosporidium rate-of-action assay in HCT-8 cells. It is filed as cell-based, Cryptosporidium parvum. Particulars: for parasite elimination in rate-of-action assay: nitazoxanide at EC90, highest tolerated concentration. Put shortly:
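HCT-8 monolayers (>90% confluent) are infected with C. parvum sporozoites excysted with 10 mM HCl and then 2 mM taurocholate. […] Cells are fixed, stained with V. villosa lectin and Hoechst, and counted by epifluorescence. Counts are normalised to host nuclei and DMSO wells, then fitted to one-phase exponential decay. Four wells per condition.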

A short description of series [4]: NSG mouse weights and tolerability during efficacy testing. As to conditions: 50 mpk twice daily, 7 days. It counts as in vivo, Mus musculus (NOD SCID gamma mice).
Another series addresses hERG potassium channel (Homo sapiens, UniProt Q12809). Kind of series: hERG [3H]-dofetilide competitive binding. Particulars: probe [3H]-dofetilide.
Another series concerns 47 human targets. Kind of series: Eurofins SafetyScan47 panel, whole panel. As to conditions: dose-response up to 30 μM.
A further series concerns Cryptosporidium. As to conditions: cited from earlier work.
Series [5] concerns C. parvum CpPDE1 Val900Ala. Description: HCT-8 cell growth assay, CRISPR CpPDE1 Val900Ala mutant parasite. It counts as cell-based. As to conditions: Cryptosporidium parvum, HCT-8, read-out: EC50, CpPDE1 V900A, HCT-8 cell growth assay.
A further series deals with human PDE-V. Particulars: read-out: IC50 for human PDE-V; cited from earlier work.

hERG potassium channel, sequence (Q12809 whole entry): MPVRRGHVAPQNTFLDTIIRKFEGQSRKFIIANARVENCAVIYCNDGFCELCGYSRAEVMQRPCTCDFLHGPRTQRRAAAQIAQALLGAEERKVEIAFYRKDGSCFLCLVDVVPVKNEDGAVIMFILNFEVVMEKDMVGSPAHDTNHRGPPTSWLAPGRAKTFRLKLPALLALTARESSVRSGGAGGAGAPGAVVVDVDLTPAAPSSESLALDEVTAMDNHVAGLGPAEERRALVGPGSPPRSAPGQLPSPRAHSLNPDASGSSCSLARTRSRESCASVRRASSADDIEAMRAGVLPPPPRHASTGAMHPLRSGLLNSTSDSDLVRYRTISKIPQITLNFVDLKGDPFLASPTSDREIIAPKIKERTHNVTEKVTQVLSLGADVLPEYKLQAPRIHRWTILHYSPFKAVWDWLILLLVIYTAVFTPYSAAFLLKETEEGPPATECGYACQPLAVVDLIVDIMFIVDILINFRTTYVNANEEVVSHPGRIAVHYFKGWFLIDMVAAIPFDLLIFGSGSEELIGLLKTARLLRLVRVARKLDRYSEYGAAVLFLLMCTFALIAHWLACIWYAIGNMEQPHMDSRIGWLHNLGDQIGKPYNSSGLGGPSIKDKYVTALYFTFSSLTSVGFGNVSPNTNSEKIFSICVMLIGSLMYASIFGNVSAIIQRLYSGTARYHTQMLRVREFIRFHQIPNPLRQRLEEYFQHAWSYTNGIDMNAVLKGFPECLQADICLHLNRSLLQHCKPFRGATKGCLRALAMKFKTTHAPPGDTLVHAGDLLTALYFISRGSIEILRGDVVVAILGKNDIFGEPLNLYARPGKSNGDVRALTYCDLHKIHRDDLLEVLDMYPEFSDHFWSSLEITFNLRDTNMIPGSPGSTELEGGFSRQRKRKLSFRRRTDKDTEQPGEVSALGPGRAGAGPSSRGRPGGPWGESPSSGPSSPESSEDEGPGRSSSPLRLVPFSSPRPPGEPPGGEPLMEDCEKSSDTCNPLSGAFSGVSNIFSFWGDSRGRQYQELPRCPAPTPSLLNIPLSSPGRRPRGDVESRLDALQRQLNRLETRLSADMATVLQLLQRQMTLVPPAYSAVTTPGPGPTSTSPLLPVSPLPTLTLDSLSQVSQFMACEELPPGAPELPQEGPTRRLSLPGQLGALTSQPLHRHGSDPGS

Broadly, the kinetic solubility is solubility judged after dilution from a stock solution rather than from solid. `COc1ccc(CNc2nc(-c3ccc(C(=O)O)cc3)nc3c2c2ccccc2n3C)cc1Cl` [PDEi4] yielded a selectivity index in the series on HCT-8 cells (HCT-8 TC50 vs C. parvum EC50) of 100. In the series on C. parvum [1] (50 mpk twice daily oral), the “efficacy, 7-day dosing” value was “no significant effect”. In [2] (PBS, pH 7.4, aqueous buffer, kinetic from dmso stock), this compound gave a solubility (kinetic) at 2 h of 21 µM (≈ 9.93 µg/mL).

Broadly, the EC50 is the concentration giving half of the maximal effect. The term inhibition denotes the drop in the measured response relative to a control, in per cent. On to `CCc1nn(C)c2nc(-c3ccc(C(=O)O)cc3)nc(NCc3ccc(F)cc3)c12` [PDEi5, 4-(3-ethyl-4-((4-fluorobenzyl)amino)-1-methyl-1H-pyrazolo[3,4-d]pyrimidin-6-yl)benzoic acid], for which the EC50 with C. hominis Tu502 strain worked out at 4.7 µM. Also, the “time required for 99.9% parasite reduction” value in the series on C. parvum [3] (in the absence of host immune help) was ~ 107 h. Moreover, in the series with HCT-8 cells (100 μM, highest concentration tested), the “toxicity to the HCT-8 cell line” value is given as “non-toxic”. Moreover, the “reduction of parasite shedding after 7 days of treatment” value with C. parvum [1] (50 mpk twice daily oral) is given as ~ 99%. Further, the relapse after treatment result in the series on C. parvum [1] (after 7-day dosing) is “infection relapsed within a week of stopping treatment”. Further, in [4], the “fall of mean mouse weight in the final days of treatment” value is ~ 5%. For the same compound, the inhibition at 10 µM at hERG potassium channel is -14.7%. Also, the “SafetyScan47 EC50/IC50 for 45 of 47 targets” value with 47 human targets was greater than 30 µM. The kinetic solubility in series [2] (aqueous solution, pH 7.4) came out at 200 µM (≈ 81.1 µg/mL).

Turning to `CC(=O)Oc1ccccc1C(=O)Nc1ncc([N+](=O)[O-])s1` [nitazoxanide], the “parasite elimination in rate-of-action assay” value with C. parvum [3] is “no nitazoxanide-dependent parasite elimination occurred”. In addition, the “parasite elimination in rate-of-action assay” value with C. parvum [3] (listed as NTZ) is “No exponential decay curve could be fit”. Further, in the series with Cryptosporidium, the “effectiveness in AIDS patients” value is recorded as “equivalent to a placebo” and the effectiveness in children is on record as ~ 56%.

A word on the IC50: it is the point on the concentration scale where inhibition reaches its midpoint. For the compound `CCCc1nn(C)c2c(=O)[nH]c(-c3cc(S(=O)(=O)N4CCN(C)CC4)ccc3OCC)nc12` [sildenafil], in series [5], the half-maximal effective concentration (EC50) stood at 14 µM. Besides, the IC50 in the series with human PDE-V was 0.0035 µM.
